ChEMBL document CHEMBL1142148, “Antibiotic susceptibility profile of bifidobacteria as affected by oxgall, acid, and hydrogen peroxide stress” (2007)
Converted amounts (≈) assume the structure as drawn.

Legend:
[1] = tested on: Bifidobacterium animalis; assay: Antimicrobial activity against Bifidobacterium animalis ATCC 27536; format: functional
In short: (§1)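 Broth microdilution in MRS plus 0.05% L-cysteine-HCl. Mid-log culture adjusted to OD650 0.1, giving about 2.5 × 10^4 to 5.0 × 10^4 CFU/well, then added to twofold serial dilutions of agent. Plates incubated anaerobically at 37°C for 18 h and read at OD650. MIC is the lowest concentration matching the uninoculated blank OD, taken as the median of four repeats.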

[2] = tested on: Bifidobacterium bifidum; assay: Antimicrobial activity against Bifidobacterium bifidum R0071; format: functional; in short: as §1
[3] = tested on: Bifidobacterium bifidum; assay: Antimicrobial activity against Bifidobacterium bifidum ATCC 15696; format: functional; in short: as §1
[4] = tested on: Bifidobacterium bifidum; assay: Antimicrobial activity against Bifidobacterium bifidum BB12; format: functional; in short: as §1
[5] = tested on: Bifidobacterium breve; assay: Antimicrobial activity against Bifidobacterium breve ATCC 15700; format: functional; in short: as §1
[6] = Antimicrobial activity against Bifidobacterium infantis ATCC 15697; format: functional, Bifidobacterium longum subsp. infantis; details: Bifidobacterium longum; in short: as §1
[7] = tested on: Bifidobacterium longum; assay: Antimicrobial activity against Bifidobacterium longum ATCC 15708; format: functional; in short: as §1
[8] = tested on: Bifidobacterium longum; assay: Antimicrobial activity against Bifidobacterium longum R0175; format: functional; in short: as §1
[9] = tested on: Bifidobacterium longum; assay: Antimicrobial activity against Bifidobacterium longum P/N 601377; format: functional; in short: as §1
[10] = tested on: Bifidobacterium pseudolongum; assay: Antimicrobial activity against Bifidobacterium pseudolongum ATCC 25562; format: functional; in short: as §1
[11] = tested on: Bifidobacterium thermophilum; assay: Antimicrobial activity against Bifidobacterium thermophilum ATCC 25866; format: functional; in short: as §1
[12] = tested on: Bifidobacterium breve; assay: Antimicrobial activity against Bifidobacterium breve R0070; format: functional; in short: as §1
[13] = tested on: Bifidobacterium animalis; assay: Antimicrobial activity against 60 min 1 M HCl-stressed Bifidobacterium animalis ATCC 27536 after 18 hrs; format: functional
In short: (§2)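 Mid-log MRS culture pelleted and resuspended in MRS broth brought to pH 2.0 with 1 M HCl, held anaerobically at 37°C for 60 min, then subcultured in MRS (pH 6.5) for 24 h anaerobically before MIC testing by broth microdilution (as for unstressed cells). Table footnote gives 18 h anaerobic regrowth after the stress. MIC is the median of four repetitions.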

[14] = tested on: Bifidobacterium bifidum; assay: Antimicrobial activity against 60 min 1 M HCl-stressed Bifidobacterium bifidum R0071 after 18 hrs; format: functional; in short: as §2
[15] = tested on: Bifidobacterium bifidum; assay: Antimicrobial activity against 60 min 1 M HCl-stressed Bifidobacterium bifidum BB12 after 18 hrs; format: functional; in short: as §2
[16] = tested on: Bifidobacterium breve; assay: Antimicrobial activity against 60 min 1 M HCl-stressed Bifidobacterium breve ATCC 15700 after 18 hrs; format: functional; in short: as §2
[17] = tested on: Bifidobacterium breve; assay: Antimicrobial activity against 60 min 1 M HCl-stressed Bifidobacterium breve R0070 after 18 hrs; format: functional; in short: as §2
[18] = Antimicrobial activity against 60 min 1 M HCl-stressed Bifidobacterium infantis ATCC 15697 after 18 hrs; format: functional, Bifidobacterium longum subsp. infantis; details: Bifidobacterium longum; in short: as §2
[19] = tested on: Bifidobacterium longum; assay: Antimicrobial activity against 60 min 1 M HCl-stressed Bifidobacterium longum ATCC 15707 after 18 hrs; format: functional; in short: as §2
[20] = tested on: Bifidobacterium longum; assay: Antimicrobial activity against 60 min 1 M HCl-stressed Bifidobacterium longum R0175 after 18 hrs; format: functional; in short: as §2
[21] = tested on: Bifidobacterium longum; assay: Antimicrobial activity against 60 min 1 M HCl-stressed Bifidobacterium longum P/N 601377 after 18 hrs; format: functional; in short: as §2
[22] = tested on: Bifidobacterium pseudolongum; assay: Antimicrobial activity against 60 min 1 M HCl-stressed Bifidobacterium pseudolongum ATCC 25562 after 18 hrs; format: functional; in short: as §2
[23] = tested on: Bifidobacterium thermophilum; assay: Antimicrobial activity against 60 min 1 M HCl-stressed Bifidobacterium thermophilum ATCC 25866 after 18 hrs; format: functional; in short: as §2
[24] = tested on: Bifidobacterium animalis; assay: Antimicrobial activity against 90 mins oxgall-stressed Bifidobacterium animalis ATCC 27536 after 18 hrs; format: functional
In short: (§3)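 Cells pelleted from mid-log MRS culture and resuspended in MRS (initial pH 6.5) with 0.3% (wt/vol) oxgall for 90 min anaerobically at 37°C. They were then regrown in MRS pH 6.5 for 24 h (footnote: 18 h) anaerobically and tested for MIC by the same broth microdilution assay. Median of four repetitions.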

[25] = tested on: Bifidobacterium bifidum; assay: Antimicrobial activity against 90 mins oxgall-stressed Bifidobacterium bifidum R0071 after 18 hrs; format: functional; in short: as §3
[26] = tested on: Bifidobacterium bifidum; assay: Antimicrobial activity against 90 mins oxgall-stressed Bifidobacterium bifidum ATCC 15696 after 18 hrs; format: functional; in short: as §3
[27] = tested on: Bifidobacterium bifidum; assay: Antimicrobial activity against 90 mins oxgall-stressed Bifidobacterium bifidum BB12 after 18 hrs; format: functional; in short: as §3
[28] = tested on: Bifidobacterium breve; assay: Antimicrobial activity against 90 mins oxgall-stressed Bifidobacterium breve ATCC 15700 after 18 hrs; format: functional; in short: as §3
[29] = tested on: Bifidobacterium breve; assay: Antimicrobial activity against 90 mins oxgall-stressed Bifidobacterium breve R0070 after 18 hrs; format: functional; in short: as §3
[30] = Antimicrobial activity against 90 mins oxgall-stressed Bifidobacterium infantis ATCC 15697 after 18 hrs; format: functional, Bifidobacterium longum subsp. infantis; details: Bifidobacterium longum; in short: as §3
[31] = tested on: Bifidobacterium longum; assay: Antimicrobial activity against 90 mins oxgall-stressed Bifidobacterium longum ATCC 15707 after 18 hrs; format: functional; in short: as §3
[32] = tested on: Bifidobacterium longum; assay: Antimicrobial activity against 90 mins oxgall-stressed Bifidobacterium longum ATCC 15708 after 18 hrs; format: functional; in short: as §3
[33] = tested on: Bifidobacterium longum; assay: Antimicrobial activity against Bifidobacterium longum ATCC 15707; format: functional; in short: as §1
[34] = tested on: Bifidobacterium longum; assay: Antimicrobial activity against 90 mins oxgall-stressed Bifidobacterium longum R0175 after 18 hrs; format: functional; in short: as §3
[35] = tested on: Bifidobacterium longum; assay: Antimicrobial activity against 90 mins oxgall-stressed Bifidobacterium longum P/N 601377 after 18 hrs; format: functional; in short: as §3
[36] = tested on: Bifidobacterium pseudolongum; assay: Antimicrobial activity against 90 mins oxgall-stressed Bifidobacterium pseudolongum ATCC 25562 after 18 hrs; format: functional; in short: as §3
[37] = tested on: Bifidobacterium thermophilum; assay: Antimicrobial activity against 90 mins oxgall-stressed Bifidobacterium thermophilum ATCC 25866 after 18 hrs; format: functional; in short: as §3
[38] = tested on: Bifidobacterium animalis; assay: Antimicrobial activity against 90 mins hydrogen peroxide-stressed Bifidobacterium animalis ATCC 27536 after 18 hrs; format: functional
In short: (§4)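 Stress applied for 90 min at 37°C under anaerobic conditions, using MRS (initial pH 6.5) containing H2O2 at each strain's own inhibitory concentration. The H2O2 level was set beforehand by microplate tolerance testing. Challenged cells were regrown in MRS for 24 h (footnote: 18 h) before MIC testing by broth microdilution. Median of four repetitions.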

[39] = tested on: Bifidobacterium bifidum; assay: Antimicrobial activity against 90 mins hydrogen peroxide-stressed Bifidobacterium bifidum R0071 after 18 hrs; format: functional; in short: as §4
[40] = tested on: Bifidobacterium bifidum; assay: Antimicrobial activity against 90 mins hydrogen peroxide-stressed Bifidobacterium bifidum BB12 after 18 hrs; format: functional; in short: as §4
[41] = tested on: Bifidobacterium breve; assay: Antimicrobial activity against 90 mins hydrogen peroxide-stressed Bifidobacterium breve ATCC 15700 after 18 hrs; format: functional; in short: as §4
[42] = tested on: Bifidobacterium breve; assay: Antimicrobial activity against 90 mins hydrogen peroxide-stressed Bifidobacterium breve R0070 after 18 hrs; format: functional; in short: as §4
[43] = tested on: Bifidobacterium longum; assay: Antimicrobial activity against 90 mins hydrogen peroxide-stressed Bifidobacterium longum ATCC 15707 after 18 hrs; format: functional; in short: as §4
[44] = tested on: Bifidobacterium longum; assay: Antimicrobial activity against 90 mins hydrogen peroxide-stressed Bifidobacterium longum ATCC 15708 after 18 hrs; format: functional; in short: as §4
[45] = tested on: Bifidobacterium longum; assay: Antimicrobial activity against 90 mins hydrogen peroxide-stressed Bifidobacterium longum R0175 after 18 hrs; format: functional; in short: as §4
[46] = tested on: Bifidobacterium longum; assay: Antimicrobial activity against 90 mins hydrogen peroxide-stressed Bifidobacterium longum P/N 601377 after 18 hrs; format: functional; in short: as §4
[47] = tested on: Bifidobacterium thermophilum; assay: Antimicrobial activity against 90 mins hydrogen peroxide-stressed Bifidobacterium thermophilum ATCC 25866 after 18 hrs; format: functional; in short: as §4

SMILES: CC[C@H]1OC(=O)[C@H](C)[C@@H](O[C@H]2C[C@@](C)(OC)[C@@H](O)[C@H](C)O2)[C@H](C)[C@@H](O[C@@H]2O[C@H](C)C[C@H](N(C)C)[C@H]2O)[C@](C)(O)C[C@@H](C)C(=O)[C@H](C)[C@@H](O)[C@]1(C)O [ERYTHROMYCIN]
- MIC [1]: 3.9 µg/mL (≈ 5.31 µM)
- MIC [2]: 1.9 µg/mL (≈ 2.59 µM)
- MIC [3]: 7.8 µg/mL (≈ 10.6 µM)
- MIC [4]: 15.6 µg/mL (≈ 21.3 µM)
- MIC [5]: 1.95 µg/mL (≈ 2.66 µM)
- MIC [6]: 15.6 µg/mL (≈ 21.3 µM)
- MIC [7]: 3.9 µg/mL (≈ 5.31 µM)
- MIC [8]: 0.98 µg/mL (≈ 1.34 µM)
- MIC [9]: 0.98 µg/mL (≈ 1.34 µM)
- MIC [10]: 3.9 µg/mL (≈ 5.31 µM)
- MIC [11]: 0.98 µg/mL (≈ 1.34 µM)
- MIC [12]: 0.98 µg/mL (≈ 1.34 µM)
- MIC [13]: 1.9 µg/mL (≈ 2.59 µM)
- MIC [14]: 0.98 µg/mL (≈ 1.34 µM)
- MIC [15]: 3.9 µg/mL (≈ 5.31 µM)
- MIC [16]: 3.9 µg/mL (≈ 5.31 µM)
- MIC [17]: 0.98 µg/mL (≈ 1.34 µM)
- MIC [18]: 3.9 µg/mL (≈ 5.31 µM)
- MIC [19]: 0.98 µg/mL (≈ 1.34 µM)
- MIC [20]: 0.98 µg/mL (≈ 1.34 µM)
- MIC [21]: 0.98 µg/mL (≈ 1.34 µM)
- MIC [22]: 3.9 µg/mL (≈ 5.31 µM)
- MIC [23]: 0.98 µg/mL (≈ 1.34 µM)
- MIC [24]: 1.9 µg/mL (≈ 2.59 µM)
- MIC [25]: 3.9 µg/mL (≈ 5.31 µM)
- MIC [26]: 3.9 µg/mL (≈ 5.31 µM)
- MIC [27]: 3.9 µg/mL (≈ 5.31 µM)
- MIC [28]: 0.98 µg/mL (≈ 1.34 µM)
- MIC [29]: 0.98 µg/mL (≈ 1.34 µM)
- MIC [30]: 3.9 µg/mL (≈ 5.31 µM)
- MIC [31]: 3.9 µg/mL (≈ 5.31 µM)
- MIC [32]: 1.9 µg/mL (≈ 2.59 µM)
- MIC [33]: 0.98 µg/mL (≈ 1.34 µM)
- MIC [34]: 1.9 µg/mL (≈ 2.59 µM)
- MIC [35]: 3.9 µg/mL (≈ 5.31 µM)
- MIC [36]: 3.9 µg/mL (≈ 5.31 µM)
- MIC [37]: 3.9 µg/mL (≈ 5.31 µM)
- MIC [38]: 0.98 µg/mL (≈ 1.34 µM)
- MIC [39]: 500 µg/mL (≈ 681 µM)
- MIC [40]: 0.98 µg/mL (≈ 1.34 µM)
- MIC [41]: 0.98 µg/mL (≈ 1.34 µM)
- MIC [42]: 0.98 µg/mL (≈ 1.34 µM)
- MIC [43]: 0.98 µg/mL (≈ 1.34 µM)
- MIC [44]: 0.98 µg/mL (≈ 1.34 µM)
- MIC [45]: 0.98 µg/mL (≈ 1.34 µM)
- MIC [46]: 1.9 µg/mL (≈ 2.59 µM)
- MIC [47]: 0.98 µg/mL (≈ 1.34 µM)
